Assay [1] deals with T1, Alpha-2 adrenergic receptor (Mus musculus, UniProt P30545+Q01338+Q01337).
T1 sequence (P30545 whole entry): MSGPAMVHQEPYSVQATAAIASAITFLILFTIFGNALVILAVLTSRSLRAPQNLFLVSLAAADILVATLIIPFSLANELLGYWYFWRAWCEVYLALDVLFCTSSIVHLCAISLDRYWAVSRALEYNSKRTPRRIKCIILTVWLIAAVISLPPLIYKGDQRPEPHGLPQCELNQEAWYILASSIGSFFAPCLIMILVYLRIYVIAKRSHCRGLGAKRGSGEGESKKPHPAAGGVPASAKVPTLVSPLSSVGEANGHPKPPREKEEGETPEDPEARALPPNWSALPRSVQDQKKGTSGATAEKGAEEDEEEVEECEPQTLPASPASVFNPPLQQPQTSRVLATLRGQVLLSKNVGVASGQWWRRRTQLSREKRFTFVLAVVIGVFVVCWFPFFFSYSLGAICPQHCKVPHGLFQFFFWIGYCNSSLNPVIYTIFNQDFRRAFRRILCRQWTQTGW
T1 sequence (Q01338 whole entry): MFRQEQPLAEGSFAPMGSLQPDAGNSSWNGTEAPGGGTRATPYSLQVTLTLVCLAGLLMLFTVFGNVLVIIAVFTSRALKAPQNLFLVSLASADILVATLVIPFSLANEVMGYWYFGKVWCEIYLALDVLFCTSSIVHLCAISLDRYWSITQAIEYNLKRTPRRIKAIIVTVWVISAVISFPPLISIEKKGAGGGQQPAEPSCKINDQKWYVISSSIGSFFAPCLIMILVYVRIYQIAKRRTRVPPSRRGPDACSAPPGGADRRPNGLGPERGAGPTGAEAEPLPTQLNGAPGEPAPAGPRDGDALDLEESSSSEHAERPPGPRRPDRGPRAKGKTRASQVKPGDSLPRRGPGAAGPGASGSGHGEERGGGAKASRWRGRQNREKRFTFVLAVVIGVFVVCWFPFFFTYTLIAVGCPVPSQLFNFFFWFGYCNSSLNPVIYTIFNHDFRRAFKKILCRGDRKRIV
T1 sequence (Q01337 whole entry): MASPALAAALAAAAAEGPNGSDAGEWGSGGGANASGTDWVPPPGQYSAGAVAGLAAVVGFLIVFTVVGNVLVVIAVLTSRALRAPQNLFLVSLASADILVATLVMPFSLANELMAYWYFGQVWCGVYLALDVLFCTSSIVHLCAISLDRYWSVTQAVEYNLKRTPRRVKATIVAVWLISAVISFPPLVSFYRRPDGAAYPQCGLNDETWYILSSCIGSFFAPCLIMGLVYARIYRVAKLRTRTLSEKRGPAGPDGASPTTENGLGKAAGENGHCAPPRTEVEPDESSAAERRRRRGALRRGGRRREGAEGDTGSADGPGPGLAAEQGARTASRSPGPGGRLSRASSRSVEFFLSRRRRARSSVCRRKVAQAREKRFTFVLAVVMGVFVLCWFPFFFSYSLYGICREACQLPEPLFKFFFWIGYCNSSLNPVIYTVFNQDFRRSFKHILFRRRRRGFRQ
Kind of assay: Alpha-2 adrenergic receptor […] in mouse vas deferens assay compared to clonidine. Format: functional, tissue-based. An outline of the steps: (§1)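 Isolated tissue agonist test, potency compared directly with the standard in the same experiment. Standard dose-response curves were run before and after the test compound's curve. Rat anococcygeus (male Sprague-Dawley, 200-250 g; Krebs, 30 °C, 95% O2/5% CO2) was compared with phenylephrine. Field-stimulated mouse vas deferens (0.1 Hz, Mg-free Krebs, 30 °C) was compared with clonidine.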

The target of assay [2] is T1, Alpha-2 adrenergic receptor. Nature of the assay: Alpha-2 adrenergic receptor […] in mouse vas deferens relative to clonidine. Format: functional, tissue-based. An outline of the steps:
as §1

The target of assay [3] is T2, Alpha-2 adrenergic receptor (Mus musculus) (UniProt P30545+Q01338+Q01337). Kind of assay: Ability to antagonize the inhibitory effect of clonidine on the mouse vas deferens is the presynaptic alpha-2 adrenergic receptor antagonist potency relative to idazoxan = 1. It is filed as functional, tissue-based. The essentials:
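Male adult mouse vasa deferentia (MFI >30 g), 0.5 g initial tension, Mg-free Krebs, 30 °C, 95% O2/5% CO2. Field stimulation at 0.1 Hz, 3-ms pulses, 100-140 V set to give ~100-mg twitch, recorded isometrically.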

For assay [4], the target named is T3, Adrenergic receptor alpha-1 (Rattus norvegicus) (UniProt P15823+P23944+P43140). Nature of the assay: Agonism at Alpha-1 adrenoceptor determined in rat anococcygeus preparation; Inactive. Format: functional. The essentials:
as §1

Assay [5] addresses T3, Adrenergic receptor alpha-1 (Rattus norvegicus). Nature of the assay: In vitro inhibition of the contractile effect of phenylephrine on the isolated rat anococcygeus; potency relative to idazoxan. It is filed as functional.
Assay [6] concerns the target T2, Alpha-2 adrenergic receptor (Mus musculus). Nature of the assay: Presynaptic alpha-2 adrenergic receptor from mouse vas deferens agonistic activity relative to clonidine = 1. It is filed as functional, tissue-based. An outline of the steps:
as §1

A short description of assay [7]: Ratio of agonist potencies against alpha2 and alpha-1 adrenoceptors. It is filed as functional.
Assay [8] deals with T4, Adrenergic receptor alpha-1 (Rattus norvegicus, UniProt P15823+P23944+P43140).
T4 sequence (P15823 whole entry): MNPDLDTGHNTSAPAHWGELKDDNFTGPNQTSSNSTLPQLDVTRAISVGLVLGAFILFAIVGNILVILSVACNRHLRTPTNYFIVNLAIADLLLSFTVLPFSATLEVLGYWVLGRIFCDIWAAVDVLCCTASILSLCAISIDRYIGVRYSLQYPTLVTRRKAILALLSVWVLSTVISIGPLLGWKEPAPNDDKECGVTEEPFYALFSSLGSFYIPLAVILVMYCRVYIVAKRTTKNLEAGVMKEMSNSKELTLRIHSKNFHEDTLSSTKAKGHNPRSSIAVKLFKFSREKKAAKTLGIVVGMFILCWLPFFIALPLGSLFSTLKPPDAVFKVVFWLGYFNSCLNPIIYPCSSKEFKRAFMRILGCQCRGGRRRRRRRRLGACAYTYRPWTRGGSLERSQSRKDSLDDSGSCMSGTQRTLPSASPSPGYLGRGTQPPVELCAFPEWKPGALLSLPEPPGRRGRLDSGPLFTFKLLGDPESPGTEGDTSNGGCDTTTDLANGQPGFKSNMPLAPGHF
T4 sequence (P23944 whole entry): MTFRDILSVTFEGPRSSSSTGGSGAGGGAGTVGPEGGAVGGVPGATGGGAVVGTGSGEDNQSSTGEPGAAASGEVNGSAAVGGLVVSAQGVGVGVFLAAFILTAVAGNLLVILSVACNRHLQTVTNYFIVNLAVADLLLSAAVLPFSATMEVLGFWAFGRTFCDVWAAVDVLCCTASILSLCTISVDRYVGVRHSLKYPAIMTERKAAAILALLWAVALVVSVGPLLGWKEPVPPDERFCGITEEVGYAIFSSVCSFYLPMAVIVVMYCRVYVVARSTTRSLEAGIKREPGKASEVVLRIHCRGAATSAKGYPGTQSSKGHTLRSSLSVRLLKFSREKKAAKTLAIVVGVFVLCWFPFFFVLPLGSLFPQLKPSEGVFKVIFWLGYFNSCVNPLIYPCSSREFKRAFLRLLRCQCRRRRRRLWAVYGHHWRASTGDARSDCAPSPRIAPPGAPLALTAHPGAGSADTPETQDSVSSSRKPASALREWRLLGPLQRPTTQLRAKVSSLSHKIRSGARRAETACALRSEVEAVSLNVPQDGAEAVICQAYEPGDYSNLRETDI
T4 sequence (P43140 whole entry): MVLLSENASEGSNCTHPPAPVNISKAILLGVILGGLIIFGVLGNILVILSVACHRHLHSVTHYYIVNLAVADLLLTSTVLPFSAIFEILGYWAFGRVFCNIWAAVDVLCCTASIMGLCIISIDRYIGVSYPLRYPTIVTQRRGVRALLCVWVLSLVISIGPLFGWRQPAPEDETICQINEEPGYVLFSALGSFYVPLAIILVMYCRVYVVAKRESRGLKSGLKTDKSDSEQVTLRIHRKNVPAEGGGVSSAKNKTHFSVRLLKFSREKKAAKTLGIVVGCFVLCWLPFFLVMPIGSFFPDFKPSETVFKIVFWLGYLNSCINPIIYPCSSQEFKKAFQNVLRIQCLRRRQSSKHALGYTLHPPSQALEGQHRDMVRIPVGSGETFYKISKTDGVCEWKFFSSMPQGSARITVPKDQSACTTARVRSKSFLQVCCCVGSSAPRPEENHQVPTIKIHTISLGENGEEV
Nature of the assay: Alpha-1 adrenergic receptor […] in rat anococcygeus assay. It is filed as functional. An outline of the steps: as §1

The nature of assay [9]: Selectivity between pre- and post-synaptic sites of action. It is filed as functional.
Assay [10] addresses T3, Adrenergic receptor alpha-1 (Rattus norvegicus). Nature of the assay: Agonism in vitro at Alpha-1 adrenoceptor determined in rat anococcygeus preparation. Format: functional. The essentials:
as §1

Assay [11] has as its target T2, Alpha-2 adrenergic receptor (Mus musculus). Kind of assay: Presynaptic alpha-2 adrenergic receptor agonistic activity in mouse vas deferens relative to clonidine. Format: functional, tissue-based. An outline of the steps: as §1
Assay [12] addresses T3, Adrenergic receptor alpha-1 (Rattus norvegicus). Nature of the assay: Post-synaptic alpha-1 adrenergic receptor (rat anococcygeus) agonistic activity relative to phenylephrine; Inactive. It is filed as functional. The essentials:
as §1

For assay [13], the target named is T2, Alpha-2 adrenergic receptor (Mus musculus). Kind of assay: Inhibition of alpha-2 adrenergic receptor. It is filed as functional.
Assay [14] shares this target. Nature of the assay: Presynaptic alpha-2 adrenergic receptor agonist activity in isolated mouse vas deferens. It is filed as functional, tissue-based. An outline of the steps: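 Vasa deferentia from adult male MFI mice (>30 g) were held at 0.5 g initial tension in Mg-free Krebs solution at 30 °C, gassed with 95% O2/5% CO2. Tissues were field-stimulated at 0.1 Hz with 3-ms pulses, with voltage (100-140 V) set for about 100-mg twitches, recorded isometrically. Potency was expressed relative to the standard, run before and after each analogue curve in the same tissue.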

The target in assay [15] is T3, Adrenergic receptor alpha-1 (Rattus norvegicus). Nature of the assay: Post-synaptic alpha-1 adrenergic receptor (rat anococcygeus) agonistic activity relative to phenylephrine. It is filed as functional. The essentials:
as §1

The target is the same in assay [16]. Kind of assay: In vitro inhibition of the contractile effect of phenylephrine on the isolated rat anococcygeus; potency relative to idazoxan; Inactive. It is filed as functional.

Each structure is given as a SMILES string. Activity calls are given as the source filed them. The calls are words filed in the database; no cut-off is given here.

Regarding `Cl.c1ccc2c(c1)OCC(C1=NCCN1)O2` (stereo not given) [IDAZOXAN HYDROCHLORIDE], in [1], the pA2 was 7.98.
For the molecule `Cl.Clc1ccc2c(c1)CC(C1=NCCN1)O2` (stereo not given), the pA2 in [2] is recorded as 7.8; in [8], 7.05. Moreover, the Antagonist potency came out at 0.53 in [3] and 0.35 in assay [5]. In addition, the Agonist potency entry in assay [4] and in assay [6] was “inactive” each time. For the same molecule, the Selectivity ratio in assay [7] amounted to 5.6. Also, the Ratio in assay [9] came to 1.5.
For the molecule `CCCCCC1(C2=NCCN2)Cc2ccccc2O1.Cl` (stereo not given), the pA2 in [2] came out at 7.97; in assay [8], 6.47. The figures for the Antagonist potency in [3] and in assay [5] were 0.44 and 1, respectively. Moreover, the Agonist potency result in [4] and in [6] was “inactive” throughout. Also, the Selectivity ratio in assay [7] stood at 32. Moreover, the Ratio in [9] is 0.44.
Regarding `Cl.c1ccc2c(c1)CC(C1=NCCN1)O2` (stereo not given), the pA2 in assay [2] came out at 8.35. Besides, the Antagonist potency in [3] turned out to be 1.7; in [5], 0.16. The Agonist potency in [10] came out at 0.01. The Agonist potency result in [6] is “inactive”. Besides, the Ratio in assay [9] amounted to 10.6.
Regarding `CC1(C2=NCCN2)Cc2ccccc2O1` (stereo not given), the Agonist potency in [11] was determined as 0.002. The Antagonist potency came to 0.25 in [3] and 0.35 in assay [5]. For the same molecule, the Agonist potency entry in assay [12] is “inactive”. In addition, the Ratio in assay [9] was determined as 0.71.
`CCC1(C2=NCCN2)Cc2ccccc2O1.Cl` (stereo not given) [EFAROXAN HYDROCHLORIDE]: the pA2 in [2] came to 8.32; in assay [8], 5.91. The Antagonist potency is 1.8 in assay [3] and 0.3 in assay [5]. For the same molecule, the Agonist potency result in assay [4] and in [6] was “inactive” in each case. The Selectivity ratio in [7] was determined as 258. The Ratio in assay [9] came out at 6.
In the case of `COc1ccc2c(c1)CC(C1=NCCN1)O2` (stereo not given), the Antagonist potency was found to be 0.12 in assay [3] and 0.023 in [5]. In addition, the Agonist potency entry in assay [12] and in assay [6] was “inactive” in each case. In [9], the Ratio is 5.2.
In the case of `Clc1cccc(Cl)c1NC1=NCCN1`, the IC40 in [13] amounted to 3.68 nM. In [14], this molecule had a pD2 of 8.8.
For the molecule `CCCC1(C2=NCCN2)Cc2ccccc2O1.Cl` (stereo not given), the pA2 came to 8.63 in [2] and 6.39 in assay [8]. The values for the Antagonist potency in assay [3] and in assay [5] were 1.9 and 1, respectively. In addition, the Agonist potency result in assay [4] and in [6] was “inactive” throughout. Moreover, the Selectivity ratio in assay [7] amounted to 175. The Ratio in assay [9] turned out to be 1.9.
For the molecule `Cc1cc(Cl)cc2c1OC(C1=NCCN1)C2` (stereo not given), the Antagonist potency in assay [3] was determined as 0.5. In assay [15], this molecule showed an Agonist potency of 1. Moreover, in assay [6], the Agonist potency entry was “inactive”. Further, the Antagonist potency result in [16] was “inactive”.

Source of the values: ChEMBL document CHEMBL1122643, “Alpha-adrenoreceptor reagents. 2. Effects of modification of the 1,4-benzodioxan ring system on alpha-adrenoreceptor activity” (J Med Chem, 1984).
